Assay outcomes as filed in PubChem.
This is a sample that favours compounds with a hit; in the whole collection about 2.2% have one here.
C2C12 statin = suppressors of simvastatin-induced myotoxicity in C2C12 myotubes; ATP luminescence, 48 h; scaled: DMSO 0, geranylgeraniol control 100; rescue of ATP level, % at 7.49 µM; 0.78% of 330,000 active; AID 602340;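 active = mean ATP rescue above about 67%, or every replicate alone reaching that limit, limit read from the data, passing the limit was not always enough; inconclusive = no clear call, values can overlap the other calls; inactive = mean under the limit and some replicate under it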;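 also: myotubes were challenged with 10 µM simvastatin during compound exposure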
E-selectin induc = E-selectin induction on HUVECs; 0.37% of 260,000 active; HUVEC E-selectin immunofluorescence imaging; normalized: neutral wells 0, TNF-alpha wells 100; activation, % at 7.58 µM;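 active = mean E-selectin-positive cell signal at least 10% of the positive control, reached in at least 60% of replicates, without over 20% cell loss; inconclusive = no rule given, readout overlaps actives, possibly toxicity-flagged; inactive = the rest, including those meeting only one limit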
Target sequence (P16581 whole entry, looked up): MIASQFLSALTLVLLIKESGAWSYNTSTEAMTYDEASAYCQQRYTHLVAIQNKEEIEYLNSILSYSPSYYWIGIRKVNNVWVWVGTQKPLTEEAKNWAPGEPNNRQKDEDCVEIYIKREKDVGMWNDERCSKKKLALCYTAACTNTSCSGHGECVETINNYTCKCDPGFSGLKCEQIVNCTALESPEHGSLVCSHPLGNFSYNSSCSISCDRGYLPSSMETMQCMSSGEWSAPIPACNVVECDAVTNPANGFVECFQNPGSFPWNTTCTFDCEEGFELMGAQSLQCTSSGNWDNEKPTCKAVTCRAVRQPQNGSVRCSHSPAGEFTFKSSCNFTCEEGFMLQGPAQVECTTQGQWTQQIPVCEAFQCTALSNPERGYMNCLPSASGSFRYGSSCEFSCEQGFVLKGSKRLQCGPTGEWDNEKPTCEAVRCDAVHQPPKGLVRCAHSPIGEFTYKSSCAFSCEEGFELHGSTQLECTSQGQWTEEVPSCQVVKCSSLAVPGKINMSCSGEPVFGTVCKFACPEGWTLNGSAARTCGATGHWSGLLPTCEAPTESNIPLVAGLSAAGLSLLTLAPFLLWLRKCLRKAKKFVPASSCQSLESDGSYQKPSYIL
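System: HUVEC / Compound: single concentration / Signal: immunofluorescence imaging / Read-out: percent E-selectin-positive cells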
DENV2 CPE = protects cells from dengue virus 2 cytopathic effect; DENV2-infected cells, cytopathic effect rescue, plate reader; CPE inhibition, % at 9.99 µM; 1.7% of 350,000 active; in the data active = CPE inhibition above about 20%, passing the limit was not always enough; inconclusive = no clear call, values can overlap the other calls; tested in BHK-21 cells
Each line names hits and unclear results; the compound was inactive in the other large screens; ! = a repeat was not active.

Cc1[nH]c(C)c(S(=O)(=O)N2CCN(c3ccccc3)CC2)c1C(=O)N1CCCC1	none (no result: E-selectin induc)
Cc1ccc(S(=O)(=O)Nc2ccc3c(c2)C(=O)N([C@H](C)CO)C[C@@H](C)[C@H](CN(C)C(=O)NC2CCCCC2)OCCCC[C@@H](C)O3)cc1	none (no result: C2C12 statin)
COc1cccc(C2=CC(=O)C[C@H](c3ccc(F)cc3)C2)c1	none (no result: DENV2 CPE)
O=C(CNC(=S)NC(=O)c1ccc(F)cc1)c1ccccc1	DENV2 CPE inconclusive (no result: C2C12 statin)
C[C@@H]1CCCCO[C@@H](CN(C)CC2CCCCC2)[C@H](C)CN([C@@H](C)CO)C(=O)c2cc(NC(=O)CCCCCC(=O)Nc3ccccc3N)ccc2O1	none (no result: C2C12 statin)
O=C(CC1CC1)N1CC(=O)N2[C@H](CO)[C@@H](c3ccc(C#Cc4ccc(F)cc4)cc3)[C@H]2C1	none (no result: C2C12 statin)
O=C1OC(N2CCN(C(=O)c3ccco3)CC2)c2ccccc21 (centres undefined)	none (no result: E-selectin induc, DENV2 CPE)
C/C(=N\NC(=O)c1cc(-c2ccccc2C)nc2ccccc12)c1cccnc1	E-selectin induc 50 (no result: C2C12 statin)
COc1cccc(CN2CC3(CCN(Cc4ccccn4)CC3)c3c([nH]c4cc(OC)ccc34)[C@H]2CO)c1	none (no result: C2C12 statin)
COC(=O)C(Cc1ccc(OC(=O)c2ccc(C(F)(F)F)cc2)cc1)N1Cc2ccccc2C1=O (centres undefined)	none (no result: E-selectin induc, DENV2 CPE)
COc1ccc(OC(=O)N(C)C[C@H]2OCc3cn(nn3)CCCC(=O)N([C@H](C)CO)C[C@@H]2C)cc1	DENV2 CPE 42.7!
OC[C@@H]1[C@H](c2ccccc2)C2(CN(Cc3nccs3)C2)N1CC1CCOCC1	none (no result: C2C12 statin)
O=C(C[C@@H]1CC[C@H]2[C@@H](COC[C@H](O)CN2Cc2cc(F)ccc2F)O1)N1CCc2ccccc2C1	none
COc1cccc(CNC(=O)C[C@H]2C=C[C@@H](NS(=O)(=O)c3ccccc3OC)[C@H](CO)O2)c1	none
O=C(N/N=C/c1ccc([N+](=O)[O-])cc1)c1cccnc1	none (no result: E-selectin induc)
CSc1ccccc1OCc1cc(C(=O)N2CCc3[nH]cnc3C2c2ccccn2)no1 (centres undefined)	DENV2 CPE 50
Nc1[nH]c(C(=O)c2ccccc2)c(-c2ccc(F)cc2)c1C(=O)NCCc1c[nH]c2ccccc12	none (no result: C2C12 statin)
O=C(OCc1ccccc1)N1CCC2CC1c1ccc(N3CCOCC3)cc12 (centres undefined)	none
COC(=O)N(C)C[C@H]1OCc2ccccc2-c2c(n(C)c3ccccc23)C(=O)N([C@@H](C)CO)C[C@H]1C	none
O=C(CN(CC1CCCO1)C(=O)CNS(=O)(=O)c1ccccc1)NCc1ccc(F)cc1 (centres undefined)	E-selectin induc 26.3
C[C@@H]1CN([C@@H](C)CO)C(=O)Cc2cc(NC(=O)Nc3ccc(F)cc3)ccc2O[C@H]1CN(C)C(=O)Nc1ccc(C(F)(F)F)cc1	E-selectin induc 51.8
CN(CC(=O)Nc1ccccc1C(=O)NC1CC1)Cc1ccccc1F	DENV2 CPE 78.2 (no result: C2C12 statin, E-selectin induc)
CO[C@@H]1CC[C@@H]2CCN(C)C(=O)C[C@H](c3ccccc3)CN(C)C(=O)c3cc(C#N)ccc3OC[C@@H]1O2	none (no result: DENV2 CPE)
Cn1c(N)c(C(=O)COC(=O)C2(c3cccc(F)c3)CCCC2)c(=O)n(C)c1=O	C2C12 statin 107.8 (no result: E-selectin induc, DENV2 CPE)
C[C@@H]1CCCCO[C@@H](CN(C)C(=O)Nc2ccc(F)cc2)[C@H](C)CN([C@@H](C)CO)C(=O)c2cc(NS(=O)(=O)c3cccs3)ccc2O1	none (no result: C2C12 statin)
C[C@H](CO)N1C[C@H](C)[C@H](CN(C)S(=O)(=O)c2cccs2)Oc2ccc(NC(=O)Nc3ccc(F)cc3)cc2C1=O	none (no result: E-selectin induc)
C#Cc1ccc(CN2CCCC(C(=O)Nc3ccccc3Oc3cccnc3)C2)cc1 (centres undefined)	C2C12 statin 91.4 (no result: E-selectin induc)
C[C@H]1CN([C@@H](C)CO)C(=O)Cc2cc(NC(=O)Nc3ccc(F)cc3)ccc2O[C@H]1CN(C)C(=O)Nc1ccc2c(c1)OCO2	none
CC(=O)NC(Cc1ccccc1)C(=O)O (centres undefined)	DENV2 CPE 56.3 (no result: E-selectin induc)
CC(C)OC(=O)N(C)C[C@H]1OCc2cn(nn2)CCCC(=O)N([C@@H](C)CO)C[C@H]1C	none
COCC#Cc1cnc2c(c1)C(=O)N([C@@H](C)CO)C[C@H](C)[C@H](CN(C)C(=O)c1cccnc1)O2	none (no result: C2C12 statin)
Cc1ccc(COc2ccc(/C=N/O)cc2)cc1	E-selectin induc 106.6 (no result: C2C12 statin)
Cn1ncc(Cl)c1C(=O)Nc1cccc(Cl)c1	none (no result: E-selectin induc, DENV2 CPE)
CCN1CCN(Cc2ccc(NC(=O)c3ccc(C)c(NC(=O)N4CCNC4=O)c3)cc2C(F)(F)F)CC1	DENV2 CPE 120!
C[C@H]1CN([C@@H](C)CO)C(=O)c2cc(C#Cc3ccccn3)cnc2O[C@H]1CN(C)C(=O)c1ccccn1	none
CC1(Cc2ccccc2OC(F)(F)F)C(=O)Nc2ccc(S(=O)(=O)NC3CCCCC3)cc21 (centres undefined)	C2C12 statin 132
CC(Oc1ccc2ccc(=O)oc2c1)C(=O)NC(Cc1c[nH]c2ccc(O)cc12)C(=O)O (centres undefined)	DENV2 CPE 102.3 (no result: E-selectin induc)
C[C@H]1CN([C@@H](C)CO)C(=O)c2cccc(NC(=O)Nc3ccccc3)c2O[C@@H]1CN(C)C(=O)NC1CCCCC1	none
CCOC(=O)Cn1cc(C(=O)OC)c2ccccc21	none (no result: E-selectin induc, DENV2 CPE)
C[C@H](O)C#Cc1ccc2c(c1)O[C@H](CN(C)C(=O)c1ccccc1)[C@@H](C)CN([C@H](C)CO)S2(=O)=O	none
O=c1ccnc(NCCc2ccccc2)[nH]1	C2C12 statin 98.7 (no result: E-selectin induc, DENV2 CPE)
Cc1noc(C)c1NC(=O)N(C)C[C@@H]1Oc2c(NC(=O)c3ccc(-c4nccs4)cc3)cccc2C(=O)N([C@@H](C)CO)C[C@H]1C	none (no result: E-selectin induc)
C[C@@H]1CCCCO[C@H](CN(C)Cc2ccc(C(F)(F)F)cc2)[C@H](C)CN([C@H](C)CO)C(=O)c2cc(NS(=O)(=O)c3ccc(F)cc3)ccc2O1	DENV2 CPE 30 (no result: C2C12 statin)
C[C@H](CO)N1C[C@H](C)[C@@H](CN(C)Cc2ccc(C(F)(F)F)cc2)Oc2ccc(NC(=O)Cc3cn(C)c4ccccc34)cc2C1=O	none (no result: E-selectin induc)
COc1ccc(NC(=O)Nc2ccc3c(c2)C(=O)N([C@@H](C)CO)C[C@@H](C)[C@@H](CN(C)S(=O)(=O)c2ccc(Cl)cc2)OCCCC[C@@H](C)O3)cc1	none (no result: C2C12 statin, E-selectin induc)
CC(C)[C@H](NS(=O)(=O)c1ccccc1)C(=O)OCC(=O)NC(=O)NC1CCCCC1	C2C12 statin 113.6
C[C@@H]1CN([C@@H](C)CO)C(=O)c2cccc(NS(C)(=O)=O)c2O[C@H]1CN(C)C(=O)Nc1ccc(C(F)(F)F)cc1	DENV2 CPE 79 (no result: E-selectin induc)
Cc1cccc(-n2c(C)nc3cc(C(=O)NCCN4CCOCC4)ccc32)c1	none
CC(=O)N(C)C[C@H]1Oc2cc(C#Cc3cccc(F)c3)ccc2S(=O)(=O)N([C@H](C)CO)C[C@H]1C	none
CC(C)NC(=O)N(C)C[C@H]1Oc2c(NC(=O)C3CC3)cccc2C(=O)N([C@@H](C)CO)C[C@@H]1C	DENV2 CPE inconclusive
C[C@@H]1CN([C@@H](C)CO)C(=O)Cc2cc(NC(=O)C3CC3)ccc2O[C@H]1CN(C)C(=O)Nc1ccc2c(c1)OCO2	none
C[C@@H]1CN([C@@H](C)CO)C(=O)c2cc(NC(=O)Cn3cnnn3)ccc2O[C@H]1CN(C)Cc1ccc(-c2ccccc2)cc1	none
